Starred links: 1 amine or outer side, 2 acyl side, 3 side chain; linkers in the order of their positions; H or OH if unused. Positions of bridges follow the written chain, without caps; N, C: chain ends. Non-standard residues stand in square brackets, D forms with d. Residues, ends and D or L forms follow the SMILES beside them. ξ: configuration not given here. *: point of attachment. X1 = CC[C@H](C)[C@@H](N[*:1])[C@@H](O)CC(=O)O[C@H](C(=O)[C@H](C)C(=O)[*:2])C(C)C; Benzoyl(4-benzoyl) = O=C(c1ccccc1)c1ccc(C(=O)*)cc1; X2 = CC[C@H](C)[C@@H](N[*:1])[C@@H](O)CC(=O)[*:2]; Propanoyl(3-(4-MeO-Ph)) = COc1ccc(CCC(=O)*)cc1; NMeY = CN[C@@H](Cc1ccc(O)cc1)C(=O)O; NMeL = CN[C@@H](CC(C)C)C(=O)O; dHica = CC(C)C[C@@H](O)C(=O)O; dNMeL = CN[C@H](CC(C)C)C(=O)O; pGlu = O=C1CC[C@@H](C(=O)O)N1; NMeV = CN[C@H](C(=O)O)C(C)C; Hiv = CC(C)[C@H](O)C(=O)O; NMeA = CN[C@@H](C)C(=O)O; Lac = C[C@H](O)C(=O)O; OBn = c1ccc(CO*)cc1; Ahx = NCCCCCC(=O)O; ξP = O=C(O)C1CCCN1; βAla = NCCC(=O)O
Species: Oryctolagus cuniculus
Assay: In vitro inhibition of protein synthesis in tobacco mosaic virus mRNA-encoded proteins in rabbit reticulocyte lysate
Assay type: functional
In short: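 Cell-free translation in rabbit reticulocyte lysate programmed with tobacco mosaic virus mRNA. Protein synthesis was measured as [³⁵S]methionine incorporation into the encoded proteins across a range of inhibitor concentrations, and IC50 was derived from the concentration dependence.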

| Compound | IC50 |
| --- | --- |
| COc1ccc(C[C@@H](C(=O)NCCNC(=O)[C@H](CC(C)C)N(C)C(=O)[C@@H]2CCCN2C(=O)[C@H](C)O)N(C)C(=O)C2CCCN2C(=O)[C@H](CC(C)C)NC(=O)[C@@H](C)NC(=O)OCc2ccccc2)cc1 (stereo not given in full) | 275 µM |
| COc1ccc(C[C@@H](C(=O)O[C@H](C)[C@H](NC(=O)[C@@H](CC(C)C)N(C)C(=O)[C@@H]2CCCN2C(=O)[C@H](C)O)C(=O)N2CCCCNC(=O)[C@H](C)C(=O)[C@H](C(C)C)OC(=O)C[C@H](O)[C@H]2CC(C)C)N(C)C(C)=O)cc1 | > 1000 µM |
| CC[C@H](C)[C@H]1NC(=O)[C@@H](NC(=O)[C@@H](CC(C)C)N(C)C(=O)[C@@H]2CCCN2C(=O)[C@H](C)OC(C)=O)[C@@H](C)OC(=O)[C@H](Cc2ccc(OC)cc2)N(C)C(=O)[C@@H]2CCCN2C(=O)[C@H](CC(C)C)NC(=O)[C@@H](C)C(=O)[C@H](C(C)C)OC(=O)C[C@@H]1OC(C)=O | 10 µM |
| CSCC[C@H](N)C(=O)N[C@@H](CCC(=O)O)C(=O)N[C@@H](Cc1c[nH]cn1)C(=O)N[C@@H](Cc1ccccc1)C(=O)N[C@@H](CCCN=C(N)N)C(=O)N[C@@H](Cc1c[nH]c2ccccc12)C(=O)NCC(=O)O | 4 µM |
| CC[C@H](C)[C@H]1NC(=O)[C@@H](NC(=O)[C@@H](CC(C)C)N(C)C(=O)[C@@H]2CCCN2C(=O)[C@H](C)O)[C@@H](C)OC(=O)[C@@H]2CCc3ccccc3N2C(=O)[C@@H]2CCCN2C(=O)[C@H](CC(C)C)NC(=O)[C@@H](C)C(=O)[C@H](C(C)C)OC(=O)C[C@@H]1O | 2.7 µM |
| COc1ccc(C[C@H]2C(=O)O[C@H](C)[C@H](NC(=O)[C@@H](CC(C)C)N(C)C(=O)[C@@H]3CCCN3C(=O)[C@H](C)O)C(=O)N[C@H](C(C)C)[C@@H](O)CC(=O)O[C@@H](C(C)C)C(=O)[C@H](C)C(=O)N[C@@H](CC(C)C)C(=O)N3CCC[C@H]3C(=O)N2C)cc1 | 3 µM |
| COc1ccc(C[C@H]2C(=O)O[C@H](C)[C@H](NC(=O)[C@@H](CC(C)C)N(C)C(=O)C3CCCN3C(=O)[C@H](C)O)C(=O)N[C@H](C(C)C)[C@@H](O)CC(=O)O[C@@H](C(C)C)C(=O)[C@H](C)C(=O)N[C@@H](CC(C)C)C(=O)N3CCCC3C(=O)N2C)cc1 (stereo not given in full) | 1 µM |
| COc1ccc(C[C@H]2C(=O)N[C@@H](C)C(=O)N(C)[C@H]3Cc4ccc(cc4)Oc4cc(ccc4OC)C[C@@H](C(=O)N[C@H](C)C(=O)N[C@@H](C)C(=O)N2C)N(C)C3=O)cc1 | 0.05 µM |
| CC[C@H](C)[C@H]1NC(=O)[C@@H](NC(=O)[C@@H](CC(C)C)N(C)C(=O)C2CCCN2)[C@@H](C)OC(=O)[C@H](Cc2ccc(OC)cc2)N(C)C(=O)C2CCCN2C(=O)[C@H](CC(C)C)NC(=O)[C@@H](C)C(=O)[C@H](C(C)C)OC(=O)C[C@@H]1O (stereo not given in full) | 4.3 µM |
| CC[C@H](C)[C@H]1NC(=O)[C@@H](NC(=O)[C@@H](CC(C)C)N(C)C(=O)C2C=CCN2C(=O)OC(C)(C)C)[C@@H](C)OC(=O)[C@H](Cc2ccc(OC)cc2)N(C)C(=O)C2CCCN2C(=O)[C@H](CC(C)C)NC(=O)[C@@H](C)C(=O)[C@H](C(C)C)OC(=O)C[C@@H]1O (stereo not given in full) | 5.3 µM |
| CC[C@H](C)[C@H]1NC(=O)[C@@H](NC(=O)[C@@H](CC(C)C)N(C)C(=O)C2CCCN2C(=O)[C@H](C)O)[C@@H](C)OC(=O)[C@H](CC(C)C)N(C)C(=O)C2CCCN2C(=O)[C@H](CC(C)C)NC(=O)[C@@H](C)C(=O)[C@H](C(C)C)OC(=O)C[C@@H]1O (stereo not given in full) | 9 µM |
| C=CCOC(=O)N[C@@H](CC(C)C)C(=O)N1CCC[C@H]1C(=O)N(C)[C@@H](Cc1ccc(OC)cc1)C(=O)O[C@H](C)[C@H](NC(=O)[C@@H](CC(C)C)N(C)C(=O)[C@@H]1CCCN1C(=O)[C@H](C)O)C(=O)OCC[Si](C)(C)C | 112 µM |
| CC[C@H](C)[C@H]1NC(=O)[C@@H](NC(=O)[C@@H](CC(C)C)N(C)C(=O)C2C=CCN2)[C@@H](C)OC(=O)[C@H](Cc2ccc(OC)cc2)N(C)C(=O)C2CCCN2C(=O)[C@H](CC(C)C)NC(=O)[C@@H](C)C(=O)[C@H](C(C)C)OC(=O)C[C@@H]1O (stereo not given in full) | 4.3 µM |
| CC[C@H](C)[C@H]1NC(=O)[C@@H](NC(=O)[C@@H](CC(C)C)N(C)C(=O)C2CCCN2C(=O)[C@H](C)O)[C@@H](C)OC(=O)[C@H](Cc2ccccc2)N(C)C(=O)C2CCCN2C(=O)[C@H](CC(C)C)NC(=O)[C@@H](C)C(=O)[C@H](C(C)C)OC(=O)C[C@@H]1O (stereo not given in full) | 2.5 µM |
| CC[C@H](C)[C@H]1NC(=O)[C@@H](NC(=O)[C@@H](CC(C)C)NC)[C@@H](C)OC(=O)[C@H](Cc2ccc(OC)cc2)N(C)C(=O)C2CCCN2C(=O)[C@H](CC(C)C)NC(=O)[C@@H](C)C(=O)[C@H](C(C)C)OC(=O)C[C@@H]1O (stereo not given in full) | 5.4 µM |
| CC(=O)O[C@H](C)[C@H](NC(=O)[C@H](CC(C)C)N(C)C(=O)[C@@H]1CCCN1C(=O)[C@H](C)O)C(=O)OCc1ccccc1 (H-[Lac]P[NMeL]T(Ac)-OBn) | 276 µM |
| COc1ccc(CCC(=O)O[C@H](C)[C@H](NC(=O)[C@H](CC(C)C)N(C)C(=O)[C@@H]2CCCN2C(=O)[C@H](C)O)C(=O)OCc2ccccc2)cc1 (H-[Lac]P[NMeL]T(Propanoyl(3-(4-MeO-Ph)))-OBn) | 405 µM |
| CC[C@H](C)[C@H]1NC(=O)[C@@H](NC(=O)[C@@H](CC(C)C)N(C)C(=O)[C@@H]2CCCN2C(=O)[C@H](C)O)[C@@H](C)OC(=O)[C@H](Cc2ccc(OC)cc2)N(C)C(=O)[C@@H]2CCCN2C(=O)[C@H](CC(C)C)NC(=O)[C@H](C(C)C)OC(=O)C[C@@H]1O (H-[Lac]P[dNMeL]T[X2][Hiv]LP[NMeY](Me); ester 4-C) | 1.3 µM |
| CC[C@H](C)[C@@H]1NC(=O)[C@@H]2CCCN2C(=O)[C@@H](CC(C)C)OC(=O)CCNC(=O)[C@H](C)N(C)C(=O)[C@H](C(C)C)N(C)C1=O (cyclo(I[NMeV][NMeA][βAla][dHica]P)) | > 1000 µM |
| CC[C@H](C)[C@H]1NC(=O)[C@@H](NC(=O)[C@@H](CC(C)C)N(C)C(=O)CCCCCNC(=O)c2ccc(C(=O)c3ccccc3)cc2)[C@@H](C)OC(=O)[C@H](Cc2ccc(OC)cc2)N(C)C(=O)C2CCCN2C(=O)[C@H](CC(C)C)NC(=O)[C@@H](C)C(=O)[C@H](C(C)C)OC(=O)C[C@@H]1O (stereo not given in full) ({Benzoyl(4-benzoyl)-Ahx}-[dNMeL]T[X1]L[ξP][NMeY](Me); ester 2-C) | 24 µM |
| CC[C@H](C)[C@H]1NC(=O)[C@@H](NC(=O)[C@@H](CC(C)C)N(C)C(=O)CNC(=O)c2ccc(C(=O)c3ccccc3)cc2)[C@@H](C)OC(=O)[C@H](Cc2ccc(OC)cc2)N(C)C(=O)C2CCCN2C(=O)[C@H](CC(C)C)NC(=O)[C@@H](C)C(=O)[C@H](C(C)C)OC(=O)C[C@@H]1O (stereo not given in full) ({Benzoyl(4-benzoyl)}-G[dNMeL]T[X1]L[ξP][NMeY](Me); ester 3-C) | 4.5 µM |
| CC[C@H](C)[C@H]1NC(=O)[C@@H](NC(=O)[C@@H](CC(C)C)N(C)C(=O)c2ccc(C(=O)c3ccccc3)cc2)[C@@H](C)OC(=O)[C@H](Cc2ccc(OC)cc2)N(C)C(=O)C2CCCN2C(=O)[C@H](CC(C)C)NC(=O)[C@@H](C)C(=O)[C@H](C(C)C)OC(=O)C[C@@H]1O (stereo not given in full) ({Benzoyl(4-benzoyl)}-[dNMeL]T[X1]L[ξP][NMeY](Me); ester 2-C) | 4 µM |
| O=C(O)C1=CC(=C(c2ccc(O)c(C(=O)O)c2)c2ccc(O)c(C(=O)O)c2)C=CC1=O [AURINTRICARBOXYLIC ACID] | 10 µM |
| C=C(NC(=O)C(=C)NC(=O)c1ccc2c(n1)-c1coc(n1)C(=C)NC(=O)C(=C)NC(=O)c1nc(oc1C)C(=C)NC(=O)C(C(C)(C)O)NC(=O)C(=C)NC(=O)c1nc(oc1C)/C(=C/C)NC(=O)C(C(C)O)NC(=O)c1csc-2n1)C(N)=O (stereo not given) [BERNINAMYCIN] | 600 µM |
| COc1ccc(C[C@H]2C(=O)N[C@@H](C)C(=O)N(C)[C@@H]3C(=O)N(C)[C@@H](Cc4ccc(O)c(c4)Oc4ccc(cc4)[C@@H]3O)C(=O)N[C@@H](C)C(=O)N[C@@H](C)C(=O)N2C)cc1 [BOUVARDIN] | 0.1 µM |
| C[C@@H]1C[C@@H]([C@H](O)CC2CC(=O)NC(=O)C2)C(=O)[C@@H](C)C1 [CYCLOHEXIMIDE] | 5 µM |
| CC[C@H](C)[C@H](NC(=O)[C@H](Cc1ccccc1)NC(=O)[C@H](C)NC(=O)[C@H](CC(=O)O)NC(=O)[C@H](CCCCN)NC(=O)[C@H](CO)NC(=O)[C@@H]1CCCN1C(=O)[C@@H]1CCC(=O)N1)C(=O)NCC(=O)N[C@@H](CC(C)C)C(=O)N[C@@H](CCSC)C(N)=O [ELEDOISIN] ([pGlu]PSKDAFIGLM-NH2) | 500 µM |
| CC(=O)O[C@H]1C[C@@]2(C)[C@@H](C[C@@H](O)[C@H]3[C@@]4(C)CC[C@@H](O)[C@@H](C)[C@@H]4CC[C@@]32C)/C1=C(\CCC=C(C)C)C(=O)O [FUSIDIC ACID] | 400 µM |
| C/C1=C\[C@H](C)C[C@H](C)OC(=O)C[C@H](c2ccc(O)cc2)NC(=O)[C@@H](Cc2c(Br)[nH]c3ccccc23)N(C)C(=O)[C@H](C)NC(=O)[C@@H](C)C1 [JASPAMIDE] | > 500 µM |
| H-ELNFTPNWGT-NH2 | > 1000 µM |
